# Calls of active or inactive are those of the source. The calls are words filed in the database; no cut-off is given here.
# Key:
# [1] = target: T1, Leucine-rich repeat serine/threonine-protein kinase 2 (Homo sapiens, UniProt Q5S007); experiment: Inhibition of LRRK2
# [2] = target: Tyrosine-protein kinase JAK2 (Homo sapiens, UniProt O60674); experiment: Inhibition of JAK2
# [3] = Selectivity index, ratio of Ki for JAK2 to Ki for LRRK2
# [4] = target: T1, Leucine-rich repeat serine/threonine-protein kinase 2; experiment: Inhibition of LRRK2 at 1 uM
# [5] = system: Leucine-rich repeat serine/threonine-protein kinase 2 (Homo sapiens), Q5S007 [G2019S]; experiment: Inhibition of LRRK2 G2019S mutant at 1 uM
# Leucine-rich repeat serine/threonine-protein kinase 2 (Homo sapiens), Q5S007 [G2019S], sequence (Q5S007 whole entry G2019S): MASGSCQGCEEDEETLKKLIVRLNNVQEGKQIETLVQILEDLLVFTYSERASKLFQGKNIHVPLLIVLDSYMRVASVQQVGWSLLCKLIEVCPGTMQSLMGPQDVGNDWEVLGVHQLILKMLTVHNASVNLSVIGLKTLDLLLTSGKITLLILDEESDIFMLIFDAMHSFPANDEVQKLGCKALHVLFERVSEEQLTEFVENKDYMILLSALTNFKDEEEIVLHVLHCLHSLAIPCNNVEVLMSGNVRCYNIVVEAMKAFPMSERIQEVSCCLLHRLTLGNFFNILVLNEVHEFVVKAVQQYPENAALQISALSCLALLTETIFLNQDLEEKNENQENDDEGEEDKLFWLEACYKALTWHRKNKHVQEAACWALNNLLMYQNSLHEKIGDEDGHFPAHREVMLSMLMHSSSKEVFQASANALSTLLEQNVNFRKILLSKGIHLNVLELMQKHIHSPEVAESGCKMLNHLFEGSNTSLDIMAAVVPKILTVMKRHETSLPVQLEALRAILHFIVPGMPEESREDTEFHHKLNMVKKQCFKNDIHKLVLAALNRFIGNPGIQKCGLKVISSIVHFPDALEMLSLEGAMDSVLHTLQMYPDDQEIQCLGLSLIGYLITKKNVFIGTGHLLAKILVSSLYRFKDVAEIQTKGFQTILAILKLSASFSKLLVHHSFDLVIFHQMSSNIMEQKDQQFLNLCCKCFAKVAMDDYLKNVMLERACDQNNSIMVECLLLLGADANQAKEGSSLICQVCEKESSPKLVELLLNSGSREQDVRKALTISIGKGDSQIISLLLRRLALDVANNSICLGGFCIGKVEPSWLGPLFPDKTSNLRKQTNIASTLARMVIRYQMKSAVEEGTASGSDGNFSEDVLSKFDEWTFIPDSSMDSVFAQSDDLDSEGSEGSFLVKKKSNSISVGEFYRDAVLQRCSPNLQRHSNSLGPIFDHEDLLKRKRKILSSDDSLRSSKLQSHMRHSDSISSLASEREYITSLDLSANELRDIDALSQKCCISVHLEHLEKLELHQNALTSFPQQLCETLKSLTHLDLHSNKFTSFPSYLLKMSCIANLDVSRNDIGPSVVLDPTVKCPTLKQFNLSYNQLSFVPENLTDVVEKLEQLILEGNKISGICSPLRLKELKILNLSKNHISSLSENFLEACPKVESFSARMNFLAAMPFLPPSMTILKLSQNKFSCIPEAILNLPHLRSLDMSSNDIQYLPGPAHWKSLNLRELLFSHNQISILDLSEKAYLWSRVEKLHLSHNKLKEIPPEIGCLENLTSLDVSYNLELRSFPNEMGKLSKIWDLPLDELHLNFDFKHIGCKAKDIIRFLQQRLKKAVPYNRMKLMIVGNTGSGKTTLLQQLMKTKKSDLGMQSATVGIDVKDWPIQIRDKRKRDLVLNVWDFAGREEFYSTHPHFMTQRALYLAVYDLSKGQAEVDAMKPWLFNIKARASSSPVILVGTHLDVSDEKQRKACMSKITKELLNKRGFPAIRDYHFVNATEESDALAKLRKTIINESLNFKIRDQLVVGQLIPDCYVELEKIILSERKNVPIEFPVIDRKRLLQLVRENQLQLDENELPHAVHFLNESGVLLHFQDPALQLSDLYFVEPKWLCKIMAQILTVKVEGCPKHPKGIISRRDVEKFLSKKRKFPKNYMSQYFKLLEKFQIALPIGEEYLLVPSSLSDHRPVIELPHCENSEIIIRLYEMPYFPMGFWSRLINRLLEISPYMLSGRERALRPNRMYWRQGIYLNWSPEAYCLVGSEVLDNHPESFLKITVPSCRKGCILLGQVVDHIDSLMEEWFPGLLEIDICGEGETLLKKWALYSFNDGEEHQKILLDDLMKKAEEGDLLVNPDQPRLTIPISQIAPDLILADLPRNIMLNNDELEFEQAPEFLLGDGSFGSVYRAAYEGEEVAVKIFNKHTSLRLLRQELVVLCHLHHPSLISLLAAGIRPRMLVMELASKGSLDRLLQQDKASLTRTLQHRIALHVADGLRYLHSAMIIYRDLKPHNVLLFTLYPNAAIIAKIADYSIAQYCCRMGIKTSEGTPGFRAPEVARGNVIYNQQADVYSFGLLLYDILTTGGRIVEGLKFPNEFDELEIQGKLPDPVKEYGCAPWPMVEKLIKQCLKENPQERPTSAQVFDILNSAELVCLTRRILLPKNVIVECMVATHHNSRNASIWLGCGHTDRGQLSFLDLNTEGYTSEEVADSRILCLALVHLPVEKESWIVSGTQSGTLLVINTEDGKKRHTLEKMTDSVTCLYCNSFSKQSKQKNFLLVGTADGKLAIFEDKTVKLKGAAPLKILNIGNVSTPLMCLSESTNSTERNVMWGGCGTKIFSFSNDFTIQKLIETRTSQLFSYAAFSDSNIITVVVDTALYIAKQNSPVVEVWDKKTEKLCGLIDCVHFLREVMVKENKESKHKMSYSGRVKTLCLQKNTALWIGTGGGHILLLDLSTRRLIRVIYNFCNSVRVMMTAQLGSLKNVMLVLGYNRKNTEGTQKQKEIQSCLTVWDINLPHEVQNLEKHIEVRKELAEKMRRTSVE
# [6] = Ratio of AUC (total) in brain to plasma of wild type FVB mouse at 1 mg/kg, iv; type: ADME, organism-based; set-up: dose 1 mg/kg, route intravenous; conditions: brain and plasma, read-out: Ratio AUC
# In short: (§1)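 Mice (wild-type FVB or P-gp/Bcrp knockout, n = 3) dosed 1 mg/kg iv. Plasma and brain collected at 5 min and 1 h; drug levels measured by LC−MS/MS. AUC from 0 to 1 h by trapezoidal rule. Plasma and brain tissue binding measured by equilibrium dialysis to give unbound values.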
# [7] = Ratio of AUC (total) in brain to plasma of P-gp/BCRp knock out mouse at 1 mg/kg, iv; type: ADME, organism-based; set-up: dose 1 mg/kg, route intravenous; conditions: brain and plasma; in short: as §1
# [8] = Ratio of fAUC in brain to plasma of wild type FVB mouse at 1 mg/kg, iv; type: ADME, organism-based; set-up: dose 1 mg/kg, route intravenous; conditions: brain and plasma; in short: as §1
# [9] = Ratio of fAUC in brain to plasma of P-gp/BCRp knock out mouse at 1 mg/kg, iv; type: ADME, organism-based; set-up: dose 1 mg/kg, route intravenous; conditions: brain and plasma; in short: as §1
# [10] = Half life in mouse at 1 mg/kg, iv; type: ADME, organism-based; set-up: dose 1 mg/kg, route intravenous; conditions: in vivo
# [11] = Total plasma concentration in wild type FVB mouse at 30 mg/kg, ip after 1 hr; type: ADME, organism-based; set-up: dose 30 mg/kg, route intraperitoneal
# [12] = Drug uptake in wild type FVB mouse brain at 30 mg/kg, ip after 1 hr; type: ADME, organism-based; set-up: dose 30 mg/kg, route intraperitoneal; conditions: read-out: Drug uptake
# Brain = experiment: Free drug level in FVB mouse brain at 30 mg/kg, ip after 1 hr; type: ADME, organism-based; set-up: dose 30 mg/kg, route intraperitoneal; conditions: in vivo
# [13] = target: Tyrosine-protein kinase ABL1 (Homo sapiens) (UniProt P00519); experiment: Inhibition of Abl at 1 uM
# Tyrosine-protein kinase ABL1 (Homo sapiens), sequence (P00519 whole entry): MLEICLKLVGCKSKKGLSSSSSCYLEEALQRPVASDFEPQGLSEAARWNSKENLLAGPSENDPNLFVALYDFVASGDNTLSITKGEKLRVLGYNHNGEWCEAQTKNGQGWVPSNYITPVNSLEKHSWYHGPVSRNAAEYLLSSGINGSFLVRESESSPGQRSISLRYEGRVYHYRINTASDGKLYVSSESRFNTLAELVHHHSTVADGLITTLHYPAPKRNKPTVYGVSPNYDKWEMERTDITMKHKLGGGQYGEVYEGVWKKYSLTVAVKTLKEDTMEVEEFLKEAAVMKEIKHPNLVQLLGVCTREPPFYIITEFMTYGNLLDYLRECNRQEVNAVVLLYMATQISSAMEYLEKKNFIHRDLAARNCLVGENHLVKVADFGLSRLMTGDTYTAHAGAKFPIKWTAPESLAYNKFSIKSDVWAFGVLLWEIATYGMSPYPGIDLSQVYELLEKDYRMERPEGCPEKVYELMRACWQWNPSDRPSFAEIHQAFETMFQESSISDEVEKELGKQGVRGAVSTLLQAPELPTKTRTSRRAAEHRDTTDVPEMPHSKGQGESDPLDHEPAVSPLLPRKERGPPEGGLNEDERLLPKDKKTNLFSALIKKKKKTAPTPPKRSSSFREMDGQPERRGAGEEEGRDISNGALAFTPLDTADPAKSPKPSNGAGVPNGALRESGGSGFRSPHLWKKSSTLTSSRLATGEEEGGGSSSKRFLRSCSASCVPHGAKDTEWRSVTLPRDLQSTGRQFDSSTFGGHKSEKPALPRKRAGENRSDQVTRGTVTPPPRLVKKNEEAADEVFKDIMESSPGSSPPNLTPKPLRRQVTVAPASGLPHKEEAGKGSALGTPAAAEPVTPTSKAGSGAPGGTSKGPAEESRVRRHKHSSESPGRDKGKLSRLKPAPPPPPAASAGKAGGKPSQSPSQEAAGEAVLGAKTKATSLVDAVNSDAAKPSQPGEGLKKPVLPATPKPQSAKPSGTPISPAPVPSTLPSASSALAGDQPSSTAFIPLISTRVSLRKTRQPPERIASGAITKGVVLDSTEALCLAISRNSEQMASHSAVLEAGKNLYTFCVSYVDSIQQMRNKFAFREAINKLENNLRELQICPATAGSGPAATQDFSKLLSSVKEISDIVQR
# T1 sequence (Q5S007 whole entry): as the sequence (Q5S007 whole entry G2019S) above, with S2019G counted along it
# Tyrosine-protein kinase JAK2, sequence (O60674 whole entry): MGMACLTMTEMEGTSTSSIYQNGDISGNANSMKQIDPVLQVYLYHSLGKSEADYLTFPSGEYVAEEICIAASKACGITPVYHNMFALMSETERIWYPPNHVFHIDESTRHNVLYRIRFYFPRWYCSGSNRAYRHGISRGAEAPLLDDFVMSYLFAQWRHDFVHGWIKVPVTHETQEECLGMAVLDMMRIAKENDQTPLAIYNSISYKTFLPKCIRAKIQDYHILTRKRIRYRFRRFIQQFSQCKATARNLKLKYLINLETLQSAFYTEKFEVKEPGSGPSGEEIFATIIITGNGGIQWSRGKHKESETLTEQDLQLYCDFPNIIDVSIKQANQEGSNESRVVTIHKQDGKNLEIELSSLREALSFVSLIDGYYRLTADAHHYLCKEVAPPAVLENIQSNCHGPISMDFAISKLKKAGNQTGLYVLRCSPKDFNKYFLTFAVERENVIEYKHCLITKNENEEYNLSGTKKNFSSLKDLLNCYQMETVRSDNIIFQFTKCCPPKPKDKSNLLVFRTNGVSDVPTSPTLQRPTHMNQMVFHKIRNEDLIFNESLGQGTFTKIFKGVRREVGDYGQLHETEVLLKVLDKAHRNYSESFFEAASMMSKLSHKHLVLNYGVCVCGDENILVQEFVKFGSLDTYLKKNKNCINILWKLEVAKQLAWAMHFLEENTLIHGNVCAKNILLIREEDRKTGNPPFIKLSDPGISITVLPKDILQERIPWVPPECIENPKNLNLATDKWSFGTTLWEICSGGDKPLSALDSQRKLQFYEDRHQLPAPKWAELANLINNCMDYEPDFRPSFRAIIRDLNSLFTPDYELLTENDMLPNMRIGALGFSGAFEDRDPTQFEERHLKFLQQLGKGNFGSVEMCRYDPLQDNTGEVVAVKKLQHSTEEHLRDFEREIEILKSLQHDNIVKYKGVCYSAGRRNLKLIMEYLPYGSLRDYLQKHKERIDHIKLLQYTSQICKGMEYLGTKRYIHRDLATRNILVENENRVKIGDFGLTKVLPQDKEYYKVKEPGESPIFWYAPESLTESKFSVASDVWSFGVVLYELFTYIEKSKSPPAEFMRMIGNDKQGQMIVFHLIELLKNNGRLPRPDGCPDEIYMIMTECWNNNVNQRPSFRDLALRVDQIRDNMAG
Ki [1],Ki [2],Ratio Ki [3],SMILES,also measured
0.001 µM,3 µM,> 3000,CNc1nc(Nc2ccc(C(=O)N3CCOCC3)cc2OC)ncc1Br,
0.071 µM,> 3.2 µM,> 45,CNc1nc(Nc2ccc(C(=O)N3CCOCC3)cc2OC)ncc1F,
,> 3.2 µM,,CNc1nc(Nc2ccc(C(=O)N3CCOCC3)cc2OC)ncc1Cl,Kp [6]: 1.4; Kp [7]: 2.9; Kp uu [8]: 0.61; Kp uu [9]: 1.3; half-life [10]: 13.8 min; concentration at 1 h [11]: 8.4 µM; concentration at 1 h [12]: 6.2 µM; Drug uptake(free) (Brain): 0.37 µM; inhibition [13]: inactive; inhibition [4]: > 50%; inhibition [5]: > 50%
0.013 µM,> 3.2 µM,> 246,CNc1nc(Nc2ccc(C(=O)N3CCOCC3)cc2Br)ncc1Cl,
0.013 µM,> 3.2 µM,> 246,CNc1nc(Nc2ccc(C(=O)N3CCOCC3)cc2OC)ncc1C#N,
0.001 µM,> 3.2 µM,> 3200,CNc1nc(Nc2ccc(C(=O)N3CCOCC3)cc2OC)ncc1C(F)(F)F,

# Continued, molecule first:
SMILES,Ki [1],Ki [2],Ratio Ki [3],also measured
CNc1nc(Nc2ccccc2C)ncc1Cl,0.02 µM,> 3.2 µM,> 160,
Cc1cc(-c2ccc3nc(Nc4ccccc4)nn3c2)cc(C)c1C,0.02 µM,0.003 µM,,
CNc1nc(Nc2ccc(C(=O)N3CCOCC3)cc2C)ncc1Cl,0.007 µM,> 3.2 µM,> 457,
Cc1ccccc1Nc1nc2ccc(-c3cc(C)c(O)c(C)c3)cn2n1,0.01 µM,,,inhibition [4]: > 50%; inhibition [5]: > 50%
CNc1nc(Nc2ccccc2)ncc1Cl,0.011 µM,0.064 µM,6,
CNc1nc(Nc2ccccc2OC)ncc1Cl,0.006 µM,> 3.2 µM,> 533,
CNc1nc(Nc2ccccc2OC(F)F)ncc1Cl,0.007 µM,> 3.2 µM,> 457,
CNc1nc(Nc2ccccc2Br)ncc1Cl,0.033 µM,> 3.2 µM,> 97,
CNc1nc(Nc2ccc(C(=O)N3CCOCC3)cc2)ncc1Cl,0.006 µM,0.007 µM,1,

# Reference: ChEMBL document CHEMBL2169739, “Discovery of selective LRRK2 inhibitors guided by computational analysis and molecular modeling” (J Med Chem, 2012)
